According to PubChem BioAssay AID2052 (NMMLSC, 2009):
Out of some 330,000 compounds screened, about 220 (0.067%) were called active.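 The calls were made as follows: active = response, share of CD8 T cells binding vesicles, and their 90th percentile fluorescence all below set limits (cut at about 80% in these data, passing the limit was not always enough); inactive = the rest, inconclusive results apart.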 This excerpt belongs to a sample that is enriched for actives. Non-standard residues stand in square brackets, D forms with d. Residues, ends and D or L forms follow the SMILES beside them. ξ: configuration not given here. ξV = CC(C)C(N)C(=O)O

Experiment: modulators of CD8 T cell-vesicle binding, primary screen, mouse 2C CD8+ T cells, flow cytometry (AID 2052);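 as to double positive events: binding gate set so that unloaded-vesicle control wells show 10% double positive cells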;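 as to response (vesicle binding): values below 100% mean blocked vesicle binding to the CD8+ T cells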
Conditions: 2C CD8+ T cell-vesicle binding, at 7 µM, stronger effect = lower value; double positive events: measured here: CD8+ vesicle-bound cell fraction
Outline: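 Assay system – 2C mouse CD8+ T cells · Also added – QL9-loaded Drosophila micro-vesicles · Timing – Cell–vesicle co-incubation 1.5 h at 37 °C, staining 20 min on ice · Signal – flow cytometry of vesicle-bound cells · Measure – percent CD8+ FL2 mean versus row control · Controls – Peptide-free naked vesicles (low) and QL9 vesicles with 0.7% DMSO vehicle (high)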
In the case of `O=C(COC(=O)CC1CC2CCC1C2)NC(=O)NC1CCCC1` (stereo unspecified), the double positive events is reported as 20.7% and the response (vesicle binding) is reported as 248% (inactive). With `O=C(Nc1ccc(N2CCOCC2)cc1)c1ccc(-c2ccccc2[N+](=O)[O-])o1` the double positive events was 30.7% and the response (vesicle binding) was 205% (inactive). For `COC/C=C/C1=CC2=CC(=O)C(C)(OC(=O)CCC(=O)OC)C(=O)C2=CO1` (stereo unspecified), the double positive events was 30.4% and the response (vesicle binding) was 292% (inactive). With `CCCN1CCN(C(=O)Cn2ncc3ccccc32)CC1` the double positive events was 45.8% and the response (vesicle binding) was 326% (inactive). With `O=C(COC(=O)c1ccc(NS(=O)(=O)c2cccs2)cc1O)Nc1ccc(F)cc1` the double positive events was 18.7% and the response (vesicle binding) was 74.7% (inactive). In the case of `C[C@H](OC(=O)n1ccnc1)[C@@H]1O[C@@]2(C)CCC[C@@H]1O2`, the double positive events is reported as 24.9% and the response (vesicle binding) is reported as 376% (inactive). In the case of `O=C(Nc1ccc(CSc2ccccc2)cc1)c1ccc(CN2CCOCC2)cc1`, the double positive events is reported as 48.3% and the response (vesicle binding) is reported as 264% (inactive). With `CCCCCC1CCC(c2nnc(SCC(C)=O)o2)CC1` (stereo unspecified) the double positive events was 19.4% and the response (vesicle binding) was 214% (inactive). With `COc1ccc(C(=O)OCC(=O)NC(=O)CCSc2ccccc2)cc1` the double positive events was 48.7% and the response (vesicle binding) was 413% (inactive). For `Cc1ccc(-c2nnc(C)c(N3CC(C)OC(C)C3)n2)cc1` (stereo unspecified), the double positive events was 50.8% and the response (vesicle binding) was 123% (inactive). With `CCOC(CNC(=O)C1CCN(S(=O)(=O)c2ccc3nc4c(c(C(=O)O)c3c2)CC(C)CC4)CC1)OCC` (stereo unspecified) the double positive events was 3.9% and the response (vesicle binding) was 171% (inactive). With `Cc1ccccc1CN(c1ccc(C(=O)NCC2CCCO2)cc1)S(C)(=O)=O` (stereo unspecified) the double positive events was 4.3% and the response (vesicle binding) was 168% (inactive). For `CCNC(=O)Nc1ccc(S(=O)(=O)Nc2cnc(C)nc2C)cc1`, the double positive events was 18.1% and the response (vesicle binding) was 230% (inactive). With `CNC(=O)c1nnn(-c2ccccc2)c1C(=O)NC` the double positive events was 57.6% and the response (vesicle binding) was 329% (inactive). With `CCc1ccccc1NC(=O)[C@@H]1CCC(=O)N1C1OC(=O)c2c1ccc(OC)c2OC` (stereo partly specified) the double positive events was 15.9% and the response (vesicle binding) was 194% (inactive). In the case of `COc1ccc(OC)c(C(c2nnnn2C(C)(C)C)N2CCc3ccccc3C2)c1` (stereo unspecified), the double positive events is reported as 55.6% and the response (vesicle binding) is reported as 342% (inactive). For `Cc1ccc(N2CC(C(=O)NCCS(=O)(=O)N3CCN(c4ccccc4)CC3)CC2=O)cc1` (stereo unspecified), the double positive events was 11% and the response (vesicle binding) was 383% (inactive). In the case of `COc1ccc(C(=O)CC(=O)C(=O)Nc2cc([N+](=O)[O-])ccc2OC)cc1`, the double positive events is reported as 13.4% and the response (vesicle binding) is reported as 256% (inactive). In the case of `COC(=O)C(C(=O)Nc1cccc(C)n1)C1CCCCCC1` (stereo unspecified), the double positive events is reported as 44.3% and the response (vesicle binding) is reported as 158% (inactive). With `NS(=O)(=O)c1cc(Cl)c(Cl)c(S(N)(=O)=O)c1` the double positive events was 42.1% and the response (vesicle binding) was 570% (inactive). With `Cc1cc(Br)ccc1NC(=O)CN(C)C(=O)CN1C(=O)NC2(CCCC2)C1=O` the double positive events was 8.3% and the response (vesicle binding) was 215% (inactive). For `COc1ccc(C(=O)COC(=O)c2nn(C)c(=O)c3ccccc23)c(OC)c1`, the double positive events was 13.7% and the response (vesicle binding) was 187% (inactive). For `Cc1ccc(Cl)c(OCC(=O)N(C)CC(=O)Nc2ccc(N3CCOCC3)cc2)c1`, the double positive events was 61.8% and the response (vesicle binding) was 424% (inactive). In the case of `CC(=O)NC(C(=O)NCC(N)=O)C(C)C` (stereo unspecified) (Ac-[ξV]-Gly-NH2), the double positive events is reported as 32.4% and the response (vesicle binding) is reported as 396% (inactive). With `COc1ccc(N2CC(C(=O)N[C@@H](C)C(=O)N3CCCCC3)CC2=O)cc1` (stereo partly specified) the double positive events was 12.6% and the response (vesicle binding) was 315% (inactive). With `CCn1c2c(c3ccc(OC)cc31)CCCC2=O` the double positive events was 43.3% and the response (vesicle binding) was 241% (inactive). In the case of `O=S(=O)(Nc1ccc(Cl)cn1)c1cnc(Cl)c(Br)c1`, the double positive events is reported as 15.2% and the response (vesicle binding) is reported as 0% (inactive). In the case of `CN(C)N=Nc1ccc2nc[nH]c2c1`, the double positive events is reported as 13.7% and the response (vesicle binding) is reported as 692% (inactive). In the case of `O=C(c1ccco1)N1CCN(C(=O)C2c3ccccc3Oc3ccccc32)CC1`, the double positive events is reported as 0% and the response (vesicle binding) is reported as 0% (active). In the case of `CCCN=C1NC(=O)C(CC(=O)NCCc2ccc(OC)c(OC)c2)S1` (stereo unspecified), the double positive events is reported as 39.4% and the response (vesicle binding) is reported as 112% (inactive). For `Nn1c(SCC(=O)Nc2nccs2)nncc1=O`, the double positive events was 30.5% and the response (vesicle binding) was 224% (inactive). For `CC(C)N1CCC(NC(=O)Nc2ccccc2)CC1`, the double positive events was 60.7% and the response (vesicle binding) was 257% (inactive). In the case of `Cc1ccc(CNC(=O)COC(=O)C2CCC2)cc1`, the double positive events is reported as 37.4% and the response (vesicle binding) is reported as 742% (inactive). In the case of `Nc1ccc(OCC(O)C[n+]2ccc(CCS(=O)(=O)[O-])cc2)cc1` (stereo unspecified), the double positive events is reported as 20.9% and the response (vesicle binding) is reported as 319% (inactive). In the case of `CS(=O)(=O)N1CCc2cc(C(=O)Nc3ccccc3Br)ccc21`, the double positive events is reported as 35.6% and the response (vesicle binding) is reported as 198% (inactive). For `OCC(CO)(CO)NCc1ccc(-c2ccccc2)cc1`, the double positive events was 35.7% and the response (vesicle binding) was 0% (inactive). In the case of `COc1ccc(CN(C)C(=S)Nc2ccc(Cl)cc2Cl)cc1`, the double positive events is reported as 9.4% and the response (vesicle binding) is reported as 367% (inactive). With `COc1ccc([N+](=O)[O-])cc1NC(=O)c1ccc(N(Cc2ccccc2C)S(C)(=O)=O)cc1` the double positive events was 0.1% and the response (vesicle binding) was 6.1% (active). For `COP1(=O)C[C@@H](O)[C@@H](O)[C@@H](COCc2ccccc2)O1` (stereo partly specified), the double positive events was 21.9% and the response (vesicle binding) was 504% (inactive). For `Brc1c(CSc2nncc3ccccc23)nc2ccccn12`, the double positive events was 26.2% and the response (vesicle binding) was 103% (inactive). With `CSc1ccccc1C(=O)OCC(=O)N1CCN(C(C)=O)CC1` the double positive events was 34.9% and the response (vesicle binding) was 823% (inactive). For `CCOC(=O)c1cccc(NC(=O)C2CCCN(S(=O)(=O)c3cnc[nH]3)C2)c1` (stereo unspecified), the double positive events was 47.8% and the response (vesicle binding) was 586% (inactive). With `Cc1nn(CCOc2ccc(Br)cc2)c(C)c1[N+](=O)[O-]` the double positive events was 61.8% and the response (vesicle binding) was 447% (inactive).
